Reference: ChEMBL document CHEMBL1144433, “1-Amino-1,2,3,4-tetrahydronaphthalene-2-carboxylic acid as a Tic mimetic: application in the synthesis of potent human melanocortin-4 receptor selective agonists” (Bioorg Med Chem Lett, 2005)

What was measured:
Melanocortin receptor 4 = Melanocortin receptor 4 (Homo sapiens, UniProt P32245); test: Concentration required for 50% inhibition by displacement of [125I]NDP-alpha-MSH of human MC4R expressed in CHO cells; format: cell-based
Summary of the method: (§1)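 Competition binding against [125I]-NDP-α-MSH at human melanocortin receptors expressed in CHO cells. Values are means ± standard error from at least three determinations.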

Melanocortin receptor 3 = Melanocortin receptor 3 (Homo sapiens, UniProt P41968); test: Concentration required for 50% inhibition by displacement of [125I]NDP-alpha-MSH of human MC3R expressed in CHO cells; format: cell-based
Sequence of Melanocortin receptor 3 (P41968 whole entry): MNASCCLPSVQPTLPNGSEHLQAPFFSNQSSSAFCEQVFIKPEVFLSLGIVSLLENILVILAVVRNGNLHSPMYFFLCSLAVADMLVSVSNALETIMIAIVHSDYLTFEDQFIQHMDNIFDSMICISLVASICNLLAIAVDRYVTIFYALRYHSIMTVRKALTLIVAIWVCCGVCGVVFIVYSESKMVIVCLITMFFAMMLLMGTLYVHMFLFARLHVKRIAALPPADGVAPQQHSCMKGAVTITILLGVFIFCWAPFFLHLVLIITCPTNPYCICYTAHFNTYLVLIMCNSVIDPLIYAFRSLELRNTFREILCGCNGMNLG

[1] = target: Melanocyte-stimulating hormone receptor (Homo sapiens, UniProt Q01726); test: Concentration required for 50% inhibition by displacement of [125I]NDP-alpha-MSH of human MC1R expressed in CHO cells; format: cell-based
Sequence of Melanocyte-stimulating hormone receptor (Q01726 whole entry): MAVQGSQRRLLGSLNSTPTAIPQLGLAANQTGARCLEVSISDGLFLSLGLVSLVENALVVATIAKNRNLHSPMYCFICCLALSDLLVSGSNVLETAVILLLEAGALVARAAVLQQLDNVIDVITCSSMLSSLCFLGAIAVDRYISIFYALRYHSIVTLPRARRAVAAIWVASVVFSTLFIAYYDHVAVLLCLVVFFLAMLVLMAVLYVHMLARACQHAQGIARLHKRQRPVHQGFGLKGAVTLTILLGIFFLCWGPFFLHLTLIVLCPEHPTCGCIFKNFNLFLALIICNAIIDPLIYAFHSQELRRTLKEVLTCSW

Melanocortin receptor 5 = Melanocortin receptor 5 (Homo sapiens, UniProt P33032); test: Concentration required for 50% inhibition by displacement of [125I]NDP-alpha-MSH of human MC5R expressed in CHO cells; format: cell-based; summary of the method: as §1
Sequence of Melanocortin receptor 5 (P33032 whole entry): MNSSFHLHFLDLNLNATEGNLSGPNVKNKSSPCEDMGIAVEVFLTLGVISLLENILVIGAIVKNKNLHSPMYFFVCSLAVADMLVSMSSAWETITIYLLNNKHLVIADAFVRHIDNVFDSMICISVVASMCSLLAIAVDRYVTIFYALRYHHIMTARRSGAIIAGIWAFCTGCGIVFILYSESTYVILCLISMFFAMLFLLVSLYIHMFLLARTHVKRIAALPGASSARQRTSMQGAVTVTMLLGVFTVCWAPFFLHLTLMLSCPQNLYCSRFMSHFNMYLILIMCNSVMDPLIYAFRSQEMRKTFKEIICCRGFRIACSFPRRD

[2] = Pharmacokinetic parameter hal life studied in dog; format: ADME, organism-based, Canis lupus familiaris; conditions: in vivo
Summary of the method: (§2)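 Beagle dogs were dosed with a solution in EtOH/PEG/water (1:4:5), 0.5 mg iv and 2.0 mg/kg po. F, clearance, Vdss, t1/2 and tmax were derived from these doses.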

[3] = Pharmacokinetic parameter F studied in dog; format: ADME, organism-based, Canis lupus familiaris; conditions: in vivo; summary of the method: as §2
[4] = Pharmacokinetic parameter F studied in rat; format: ADME, organism-based; conditions: in vivo
Summary of the method: (§3)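 Sprague–Dawley rats were dosed with a EtOH/PEG/water (1:4:5) solution, 1 mg/kg iv and 4 mg/kg po. F, clearance, Vdss and t1/2 were derived from these doses.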

[5] = Pharmacokinetic parameter Vdss studied in rat; format: ADME, organism-based; conditions: in vivo, read-out: Vdss; summary of the method: as §3
[6] = Pharmacokinetic parameter Cl(clearance) studied in dog; format: ADME, organism-based, Canis lupus familiaris; conditions: in vivo; summary of the method: as §2
[7] = Pharmacokinetic parameter hal life studied in rat; format: ADME, organism-based; conditions: in vivo; summary of the method: as §3
[8] = Pharmacokinetic parameter Vdss studied in dog; format: ADME, organism-based, Canis lupus familiaris; conditions: in vivo, read-out: Vdss; summary of the method: as §2
[9] = Pharmacokinetic parameter Cl(clearance) studied in rat; format: ADME, organism-based; conditions: in vivo; summary of the method: as §3
[10] = Pharmacokinetic parameter max half life studied in dog; format: ADME, organism-based, Canis lupus familiaris; conditions: in vivo; summary of the method: as §2

Sequence of Melanocortin receptor 4 (P32245 whole entry): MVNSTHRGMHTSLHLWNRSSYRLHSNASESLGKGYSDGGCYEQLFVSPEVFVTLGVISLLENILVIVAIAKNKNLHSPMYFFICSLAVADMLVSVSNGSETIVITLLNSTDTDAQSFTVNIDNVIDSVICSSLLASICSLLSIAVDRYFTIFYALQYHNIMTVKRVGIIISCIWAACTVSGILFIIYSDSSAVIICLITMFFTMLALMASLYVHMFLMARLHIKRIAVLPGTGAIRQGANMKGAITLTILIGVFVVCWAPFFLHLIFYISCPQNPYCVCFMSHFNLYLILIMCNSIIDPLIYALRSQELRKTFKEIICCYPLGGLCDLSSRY

Work on `CC(C)(C)NC(=O)C1(C2CCCCC2)CCN(C(=O)[C@@H](Cc2ccc(Cl)cc2)NC(=O)C2Cc3ccccc3C2N)CC1` (some centres undefined) yielded an IC50 (Melanocortin receptor 4) of 0.0019 µM, an IC50 (Melanocortin receptor 3) of 0.083 µM and an IC50 [1] of 1.4 µM. For the same compound, the IC50 (Melanocortin receptor 5) was 0.034 µM.

`CC(C)(C)NC(=O)C1(C2CCCCC2)CCN(C(=O)[C@@H](Cc2ccc(Cl)cc2)NC(=O)C2CCCc3ccccc3C2N)CC1` (some centres undefined) showed an IC50 (Melanocortin receptor 4) of 0.0011 µM, an IC50 (Melanocortin receptor 3) of 0.097 µM and an IC50 [1] of 0.22 µM. For the same compound, the IC50 (Melanocortin receptor 5) was 0.054 µM.

For `CC(C)(C)NC(=O)C1(C2CCCCC2)CCN(C(=O)[C@@H](Cc2ccc(Cl)cc2)NC(=O)[C@@H]2CCc3ccccc3[C@@H]2N)CC1`, the IC50 (Melanocortin receptor 4) was 0.00077 µM, the IC50 (Melanocortin receptor 3) was 0.032 µM and the IC50 [1] was 0.98 µM. For the same compound, the IC50 (Melanocortin receptor 5) was 0.024 µM.

With `CC(C)(C)NC(=O)C1(C2CCCCC2)CCN(C(=O)[C@@H](Cc2ccc(Cl)cc2)NC(=O)[C@H]2CCc3ccccc3[C@@]2(C)N)CC1` the IC50 (Melanocortin receptor 4) was 0.0011 µM, the IC50 (Melanocortin receptor 3) was 0.17 µM and the IC50 [1] was 0.62 µM. The IC50 (Melanocortin receptor 5) was 0.031 µM.

Work on `CC(C)(C)NC(=O)C1(C2CCCCC2)CCN(C(=O)[C@@H](Cc2ccc(Cl)cc2)NC(=O)[C@H]2CCc3ccccc3[C@H]2N)CC1` yielded a half-life [2] of 3.4 h, a bioavailability [3] of 42% and a bioavailability [4] of 11%. For the same compound, the Vd [5] was 3.9 L/kg, the IC50 (Melanocortin receptor 4) was 0.00037 µM and the clearance [6] was 11 mL/min/kg. It also gave a half-life [7] of 2 h, a Vd [8] of 2.9 L/kg and an IC50 (Melanocortin receptor 3) of 0.12 µM. The clearance [9] was 35 mL/min/kg, the IC50 [1] was 0.53 µM and the IC50 (Melanocortin receptor 5) was 0.064 µM. The Tmax [10] was 2 h.
